bCat KO growth = primary screen for growth suppressors in beta-catenin knockout HCT116 cells (colon tumor, human); HCT116 beta-catenin knockout viability, CellTiter-Glo, 60 h; active compounds read low; viability, % at 10 µM; 1.5% of 140,000 active; AID 818, 2007;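 active = viability at or under a set limit, the compound median less 4 SD, cut at about 6% in these data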;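 note: 0% = Hyamine 1622 control at 20 µM and 100% = untreated cell control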
TNAP act hi DEA = TNAP activators at high phosphate acceptor level, primary screen, biochemical, luminescence, uHTS. Alkaline phosphatase, tissue-nonspecific isozyme (Homo sapiens), P05186. AID 1136, 2008. purified TNAP, CDP-star luminescence, 1 M DEA, 30 min; active compounds read high; 0 = EDTA background, 1 = DMSO-only activity. 200,000 tested, under 10 active. activation factor at 20 µM;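 active = activation factor at least 2 at 20 µM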
Target sequence (P05186 whole entry, looked up): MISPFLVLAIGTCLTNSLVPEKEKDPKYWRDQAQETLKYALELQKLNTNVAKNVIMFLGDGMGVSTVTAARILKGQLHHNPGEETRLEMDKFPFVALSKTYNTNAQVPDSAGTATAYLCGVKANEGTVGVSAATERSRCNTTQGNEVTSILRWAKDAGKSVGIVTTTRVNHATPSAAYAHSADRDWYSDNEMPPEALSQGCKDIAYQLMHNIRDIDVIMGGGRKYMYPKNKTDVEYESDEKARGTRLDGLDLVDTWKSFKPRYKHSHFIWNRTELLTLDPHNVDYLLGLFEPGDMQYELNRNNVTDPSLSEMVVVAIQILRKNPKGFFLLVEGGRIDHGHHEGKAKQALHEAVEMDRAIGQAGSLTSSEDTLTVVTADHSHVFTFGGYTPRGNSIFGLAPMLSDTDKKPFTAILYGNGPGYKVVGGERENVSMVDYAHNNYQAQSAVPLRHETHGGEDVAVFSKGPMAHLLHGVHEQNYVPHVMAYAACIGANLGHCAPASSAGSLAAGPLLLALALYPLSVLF
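Test system – human TNAP · Doses – 20 µM single point · Incubation – 30 min, room temperature · Signal – luminescent substrate turnover signal · Read-out basis – activation factor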
PTEN del growth = growth suppression of PTEN-null HCT116, primary screen, cell-based, CellTiter-Glo; HCT116 PTEN-null viability, 60 h; active compounds read low; viability, % at 10 µM; 1.2% of 140,000 active; AID 827, 2007;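 active = viability at or below a set limit, 4 SD under the median of all tested compounds, cut at about 3.7% in these data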;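 note: PTEN knockout HCT116 line with beta catenin targeted HCT116 as companion control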
Lmaj promast = Leishmania major promastigote growth inhibition, primary screen. Leishmania major promastigotes, resazurin fluorescence viability. inhibition, % at 10 µM. 9% of 200,000 active. AID 1063, 2008; in the data active = inhibition above about 50%;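 note: promastigotes grown with compound for 44 hours at 28 °C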
TNAP inh noacc = human TNAP enzyme inhibitors, primary screen, biochemical, luminescent, no phosphate acceptor, uHTS | Alkaline phosphatase, tissue-nonspecific isozyme (Homo sapiens), P05186 | purified TNAP, CDP-star luminescence, 30 min | inhibition, % at 20 µM | 0.26% of 200,000 active | AID 1012, 2008;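 active = tissue-nonspecific alkaline phosphatase inhibition above about 50% at 20 µM in the single-dose screen, limit read from the data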;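 note: 0% = DMSO negative control and 100% = EDTA positive control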
TNAP inh hiacc = human TNAP enzyme inhibitors, primary screen, biochemical, luminescent, high phosphate acceptor level, uHTS. Alkaline phosphatase, tissue-nonspecific isozyme (Homo sapiens), P05186. purified TNAP, CDP-star luminescence, 1 M DEA. inhibition, % at 20 µM. 0.03% of 200,000 active. AID 1135, 2008;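 active = over 50% inhibition of tissue-nonspecific alkaline phosphatase at 20 µM in the single-dose screen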;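 note: plate controls were DMSO wells for no effect and EDTA-quenched wells as full inhibition for full effect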
An asterisk follows results filed as active. Sampled rows, rich in hits. Any-hit rate of the full collection: about 9.6%.

N#Cc1c(N2CCCC2)nc(N)c2c(N)nc(N3CCCC3)cc12 was read as bCat KO growth 80, TNAP act hi DEA 1, PTEN del growth 86, Lmaj promast 12, TNAP inh noacc -10 and TNAP inh hiacc -2.
CCOC(=O)CNc1cccc(C(F)(F)F)c1 was read as TNAP act hi DEA 1, Lmaj promast -8, TNAP inh noacc -11 and TNAP inh hiacc -3.
For N#CCC1c2ccccc2CCN1C(=O)Nc1ccc(Cl)cc1 (stereo unspecified) the results were bCat KO growth 85, TNAP act hi DEA 1, PTEN del growth 75, Lmaj promast 12, TNAP inh noacc -13 and TNAP inh hiacc 1.
O=C(Nc1ccncc1)c1ccc2c(c1)S(=O)(=O)c1ccccc1C2=O was read as TNAP act hi DEA 1.1, Lmaj promast 100*, TNAP inh noacc 1 and TNAP inh hiacc -6.
`CC(=O)NS(=O)(=O)c1ccc(NC(=O)CN2C(=O)C3C4C=CC(C4)C3C2=O)cc1` (stereo unspecified) gave bCat KO growth 91, TNAP act hi DEA 1, PTEN del growth 98, Lmaj promast -1, TNAP inh noacc -4 and TNAP inh hiacc -1.
For COc1cc(OC)cc(C(=O)N[C@H](C(=O)Nc2nnc(C3CC3)s2)C(C)C)c1 the results were TNAP act hi DEA 1.1, Lmaj promast 16, TNAP inh noacc -14 and TNAP inh hiacc -7.
CCc1cc2c(=O)c(-c3cnn(-c4ccccc4)c3)c(C)oc2cc1OCC(=O)Nc1cccc(C)c1 was read as bCat KO growth 34, TNAP act hi DEA 1, PTEN del growth 28, Lmaj promast 66*, TNAP inh noacc -3 and TNAP inh hiacc -2.
Screening CC(C(=O)NCC1CCCCC1)N1CCN(S(=O)(=O)c2ccccc2F)CC1 (stereo unspecified) returned TNAP act hi DEA 1.1, Lmaj promast 2, TNAP inh noacc -13 and TNAP inh hiacc -7.
Screening CCOc1ccc(NC(=O)C(C)Oc2ccccc2C(=O)Nc2cccc(Cl)c2Cl)cc1 (stereo unspecified) returned bCat KO growth 61, TNAP act hi DEA 1, PTEN del growth 51, Lmaj promast 11, TNAP inh noacc -1 and TNAP inh hiacc -5.
For Cc1ccc(NS(=O)(=O)c2ccc3[nH]c(=O)sc3c2)cc1 the results were TNAP act hi DEA 1, Lmaj promast -4, TNAP inh noacc -13 and TNAP inh hiacc -4.
Screening O=S(=O)(NCC(c1cccnc1)N1CCN(c2ccc(F)cc2)CC1)c1cc(F)ccc1F (stereo unspecified) returned bCat KO growth 79, PTEN del growth 71 and Lmaj promast 95*.
`O=C(N/N=C/c1ccncc1)c1ccccc1OCc1ccc(Br)cc1` gave bCat KO growth 38, TNAP act hi DEA 1, PTEN del growth 41, Lmaj promast 100*, TNAP inh noacc -4 and TNAP inh hiacc -2.
For Brc1ccc(OCCOCCN2CCOCC2)cc1 the results were bCat KO growth 92, TNAP act hi DEA 1.1, PTEN del growth 96, Lmaj promast 90*, TNAP inh noacc -2 and TNAP inh hiacc -5.
`Cc1ccc(C(C(=O)NCC2CCCO2)N(Cc2ccccc2)C(=O)c2ccc(-c3ccccc3)[nH]2)o1` (stereo unspecified) gave bCat KO growth 72, TNAP act hi DEA 1, PTEN del growth 64, Lmaj promast 53*, TNAP inh noacc -44 and TNAP inh hiacc -2.
Screening CCc1ccc(N=CC23c4ccccc4C(c4ccccc42)C2C(=O)N(c4ccc(OC)cc4)C(=O)C23)cc1 (stereo unspecified) returned bCat KO growth 77, TNAP act hi DEA 1.1, PTEN del growth 63, Lmaj promast 89*, TNAP inh noacc -6 and TNAP inh hiacc -5.
Screening CCOC(=O)N1CCN(C(=O)c2ccc3c(c2)sc2nc(-c4ccc(OC)cc4)cn23)CC1 returned bCat KO growth 95, TNAP act hi DEA 1, PTEN del growth 85, Lmaj promast 98*, TNAP inh noacc -6 and TNAP inh hiacc 0.
`O=C(O)CCCSc1nccn1-c1ccccc1` gave TNAP act hi DEA 1.1, Lmaj promast 0, TNAP inh noacc -7 and TNAP inh hiacc -5.
`O=C(COC(=O)Cc1ccccc1F)Nc1cccc(F)c1` gave TNAP act hi DEA 1, Lmaj promast -4, TNAP inh noacc -4 and TNAP inh hiacc 0.
`Cc1ccc(C2=NN3C(C(=O)c4ccccc4)Oc4ccccc4C3C2)cc1` (stereo unspecified) gave bCat KO growth 76, TNAP act hi DEA 1, PTEN del growth 78, Lmaj promast 35, TNAP inh noacc 4 and TNAP inh hiacc 0.
Screening CC(=O)Nc1ccc(C(=O)Nc2nc(-c3cccnc3)cs2)cc1 returned TNAP act hi DEA 1, Lmaj promast 14, TNAP inh noacc -14 and TNAP inh hiacc 1.
Screening CCc1nc(SCc2cccnc2)c2c(=O)n(C)c(=O)n(C)c2n1 returned bCat KO growth 83, TNAP act hi DEA 1, PTEN del growth 92, Lmaj promast 26, TNAP inh noacc -3 and TNAP inh hiacc -3.
Screening COc1ccc(CNC(=O)c2c([S-])n(-c3ccc(C)cc3)c3cccc[n+]23)cc1 returned TNAP act hi DEA 1.1, Lmaj promast 4, TNAP inh noacc -1 and TNAP inh hiacc -6.
`COc1ccc2c(c1)CCC(C)N2S(=O)(=O)c1ccc(C2CNC(=O)C2)cc1` (stereo unspecified) gave bCat KO growth 88, TNAP act hi DEA 1, PTEN del growth 92, Lmaj promast 95*, TNAP inh noacc -6 and TNAP inh hiacc 0.
`CC12CNCC(C)(CN(C(c3ccccc3)c3ccccc3)C1)C2` gave bCat KO growth 54, TNAP act hi DEA 1, PTEN del growth 57, Lmaj promast 100*, TNAP inh noacc -10 and TNAP inh hiacc -4.
For Cc1ccc(S(=O)(=O)Nc2ccc(-c3nc4cc(NS(=O)(=O)c5ccc(C)cc5)ccc4o3)cc2)cc1 the results were bCat KO growth 28, TNAP act hi DEA 1.1, PTEN del growth 21, Lmaj promast 98*, TNAP inh noacc 16 and TNAP inh hiacc -8.
Screening O=C(c1n[nH]c2ccccc12)N1CCN(c2ccc(F)cc2)CC1 returned TNAP act hi DEA 1.1, Lmaj promast 12, TNAP inh noacc -14 and TNAP inh hiacc -6.
`C(=N\Nc1ncnc2sc3c(c12)CCC3)/c1ccncc1` gave bCat KO growth 10, TNAP act hi DEA 1, PTEN del growth 3.3*, Lmaj promast 66*, TNAP inh noacc 14 and TNAP inh hiacc 0.
Cc1ccc(C(=O)CC(=O)c2cc(Cl)ccc2O)cc1 was read as bCat KO growth 66, TNAP act hi DEA 1.1, PTEN del growth 64, Lmaj promast 99*, TNAP inh noacc -11 and TNAP inh hiacc -6.
For NS(=O)(=O)c1ccc(NC(=S)NCCc2ccccc2)cc1 the results were TNAP act hi DEA 1, Lmaj promast 7, TNAP inh noacc -2 and TNAP inh hiacc -2.

Screening data from PubChem BioAssay.
